Here are results for eight molecules from PMC3280409 (Analytical and Bioanalytical Chemistry, 2012).

Data set [1] has as its target MBNL1-His6/Biot-(CUG)12 binding. The data set is described as follows: HTRF binding assay of MBNL1-His6 and Biot-. Particulars: for IC50: read-out: IC50 (μM) HTRF, hit confirmation, 12-point 1:3 titration, 0.3 nM – 57.5 μM, 1536-well, duplicates. In a few lines:
(§1)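 Recombinant MBNL1-His6 (IPTG-induced, Ni-agarose purified, desalted, purity-corrected by SYPRO-stained gel) at 20 nM with 20 nM Biot-(CUG)12. Read after 60 min at room temperature, in duplicate points. IC50 from dose-response inhibition fits of three independent experiments.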
On the technique in general: In TR-FRET formats the signal depends on donor and acceptor labels being close together.

The test system of data set [2] is (CUG)20 RNA. The data set is described as follows: RNA degradation assay. It is filed as biochemical. Particulars: 30 min, assay buffer, 37°C, varying compound concentrations (NF449 up to 800 μM). The method, boiled down:
(§2)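 5′-32P-labelled RNA was gel-purified, denatured at 85°C for 1 min and slow-cooled to 37°C. At 100 pM it was incubated with varying test compound concentrations in Tris-HCl pH 8.0/NaCl/KCl/MgCl2 assay buffer for 30 min at 37°C. The reaction was stopped with 7.5 M urea/20 mM EDTA and analysed on denaturing 12% PAGE.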

In data set [3] the test system is (CAG)20 RNA. Briefly: RNA degradation assay. The data set is classed as biochemical. Particulars: 30 min, assay buffer, 37°C, varying compound concentrations (NF449 up to 800 μM). The method, boiled down: as §2
Data set [4] relates to MBNL1-His6/Biot-(CUG)12 binding. Briefly: AlphaScreen binding assay of MBNL1-His6 and Biot-. Particulars: 1536-well format, 4 ul final volume. In a few lines:
as §1

Data set [5] concerns the target (CUG)109 transcript. The data set is described as follows: Filter binding assay of MBNL1 constructs to. Particulars: read-out: KD, (CUG)109 binding affinity. In a few lines: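 5′-32P-labelled RNA was denatured at 85°C for 1 min and slow-cooled to 37°C in Tris-HCl pH 8.0/NaCl/KCl/MgCl2 assay buffer. It was incubated with full-length or truncated recombinant MBNL1 for 30 min at 37°C, then captured on a nitrocellulose/Hybond N+ sandwich by slot-blot. Kd came from a one-site binding model over three independent experiments.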

Where a name gives a salt, the structure may show the parent alone. d = 2'-deoxy (DNA); r = 2'-OH (RNA)

By IC50 is commonly meant the midpoint of a concentration-inhibition curve. In the case of `CC(O)C(C)OC(=O)[C@@H]1C[C@@H]2c3cccc4c3c(cn4C(C)C)C[C@H]2N(C)C1` (some centres unmarked) [LY-53,857 maleate], the IC50 in data set [1] was found to be 38 µM. For `CN1C[C@H](CNC(=O)OCc2ccccc2)C[C@@H]2c3cccc4c3c(cn4C)C[C@H]21` [Metergoline], the IC50 in data set [1] came out at 52 µM. `O=C(Nc1cc(C(=O)Nc2ccc(S(=O)(=O)O)cc2S(=O)(=O)O)cc(C(=O)Nc2ccc(S(=O)(=O)O)cc2S(=O)(=O)O)c1)Nc1cc(C(=O)Nc2ccc(S(=O)(=O)O)cc2S(=O)(=O)O)cc(C(=O)Nc2ccc(S(=O)(=O)O)cc2S(=O)(=O)O)c1` [NF449 octasodium salt]: the IC50 in data set [1] was 31 µM. `CCCN1C[C@H](CSC)C[C@@H]2c3cccc4[nH]cc(c34)C[C@H]21` [Pergolide methanesulfonate]: in data set [1], the half-maximal inhibitory concentration (IC50) amounted to 24.8 µM.

`Cn1ccc2cc(NC(=O)Nc3cccnc3)ccc21` [SB 200646 HCl]: the half-inhibitory concentration (IC50) in data set [1] is 55.7 µM. Take `Cl.Cl.Oc1ccc2c3c1O[C@H]1c4[nH]c5c(c4C[C@@]4(O)[C@@H](C2)N(CC2CC2)CC[C@]314)C[C@@]1(O)[C@H]2Cc3ccc(O)c4c3[C@@]1(CCN2CC1CC1)[C@H]5O4` [nor-Binaltorphimine dihydrochloride]: in data set [1], the half-inhibitory concentration (IC50) is 21.9 µM. The “RNA degradation of (CUG)20” value in data set [2] is recorded as “significant RNA degradation”. For the same molecule, in data set [3], the “RNA degradation of (CAG)20” value was “significant RNA degradation”.

Consider “ssCAG-21: unlabeled mixed RNA/DNA oligo, sequence 5′-rUrArGrCrArGrCrArGrCrArGrCrArGrCrArGrCTT; positive control competitive inhibitor (UAGCAGCAGCAGCAGCAGCTT; sugars from the 5' end r19 d2, backbone not given here)”, for which the “IC50 of inhibition of MBNL1-(CUG)12 binding, HTRF” value in data set [1] (1536-well format, 4 ul final volume) was “comparable to those obtained from the 384-well assays”. Besides, in data set [4], the “IC50 of inhibition of MBNL1-(CUG)12 binding, AlphaScreen” value was “comparable to those obtained from the 384-well assays”.

B1: MBNL1-FL: full length recombinant MBNL1 protein (protein, UniProt Q9NR56 1-388, looked up)
chain: MAVSVTPIRDTKWLTLEVCREFQRGTCSRPDTECKFAHPSKSCQVENGRVIACFDSLKGRCSRENCKYLHPPPHLKTQLEINGRNNLIQQKNMAMLAQQMQLANAMMPGAPLQPVPMFSVAPSLATNASAAAFNPYLGPVSPSLVPAEILPTAPMLVTGNPGVPVPAAAAAAAQKLMRTDRLEVCREYQRGNCNRGENDCRFAHPADSTMIDTNDNTVTVCMDYIKGRCSREKCKYFHPPAHLQAKIKAAQYQVNQAAAAQAAATAAAMTQSAVKSLKRPLEATFDLGIPQAVLPPLPKRPALEKTNGATAVFNTGIFQYQQALANMQLQQHTAFLPPVPMVHGATPATVSAATTSATSVPFAATATANQIPIISAEHLTSHKYVTQM
modifications: full-length
What is called Kd is the equilibrium constant for the complex coming apart. With B1, the Kd in data set [5] was 0.00692 ± 0.00078 µM.
